T cell modulator: modulators of CD8 T cell-vesicle binding, primary screen, mouse 2C CD8+ T cells, flow cytometry; 0.068% of 330,000 active; response (vesicle binding), % at 7 µM; 2C CD8+ T cell-vesicle binding; hits give low values; AID 2052, 2009;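 active = response, share of CD8 T cells binding vesicles, and their 90th percentile fluorescence all below set limits, cut at about 80% in these data, passing the limit was not always enough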;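 also: values below 100% mean blocked vesicle binding to the CD8+ T cells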
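incubation = binding step 1.5 h, 37 °C, antibody labelling 20 min, ice | test system = 2C mouse CD8+ T cells | read-out basis = percent CD8+ FL2 mean versus row control | controls = Peptide-free naked vesicles (low) and QL9 vesicles with 0.7% DMSO vehicle (high) | detection = flow cytometry of vesicle-bound cells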
EBV gp42 block: Epstein-Barr virus gp42 inhibitors, primary screen, biochemical, uHTS, fluorescence polarization; Fluorescence polarization binding assay, mP read-out; inhibition, % (tested at 21.74 µM); Glycoprotein 42 (Epstein-Barr virus (strain AG876)), Q1HVG2; 0.42% of 220,000 active; in the data active = inhibition above about 50%
MEX-5 binding: MEX-5 zinc finger RNA-binding disruptors – biochemical, C. elegans, fluorescence polarization, MLPCN library, primary screen; Zinc finger protein mex-5 (Caenorhabditis elegans), Q9XUB2; MEX-5/FITC-TCR2 RNA binding; hits give low values; activity score (negative = inhibition of binding), % at 10 µM; 0.38% of 300,000 active;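 active = inhibition past about -25% in most replicates, and total fluorescence under double the plate's negative control median, limit read from the data; inconclusive = replicates evenly split on the limit, or fluorescence at least double controls; inactive = too little inhibition in most replicates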;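 also: 0% = DMSO and -100% = 5 µM competing unlabeled TCR2 RNA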
GRK2 aptamer HTS: compounds blocking aptamer binding on GRK2 – biochemical, human GRK2, bead flow cytometry, HTS, primary screen; Beta-adrenergic receptor kinase 1 (Homo sapiens), P25098; FAM-aptamer displacement from GRK2; inhibition of aptamer binding, % at 10 µM; 0.59% of 330,000 active; AID 488847, 2010;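 active = inhibition of aptamer binding above 40%, roughly 3 SD of noise, on plates passing a quality check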;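 also: median bead fluorescence of bound FAM aptamer so fluorescent compounds give negative values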
C-LANA FP: inhibitors of KSHV C-LANA binding to DNA, primary screen, biochemical, fluorescence polarization, FAM-LBS DNA, MBP-C-LANA, single point; inhibition, % at 9 µM; 0.078% of 340,000 active;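 active = highest replicate inhibition at or above 60% at 9 µM, even if other replicates fall short; inactive = all replicates below 60% inhibition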;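 also: 0% = neutral control wells and 100% = 4 µM acridine orange control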
Keap1-Nrf2 PPI: Keap1-Nrf2 protein-protein interaction inhibitors, primary screen, biochemical, fluorescence polarization, single point; Keap1 Kelch-Nrf2 peptide fluorescence polarization, 1536-well; inhibition, % at 9.4 µM; 0.15% of 340,000 active; in the data active = inhibition above about 12%; inconclusive = no clear call, values can overlap the other calls; inactive = below about 7.3%;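 also: human Keap1 Kelch domain with fluorescein labeled Nrf2 9mer peptide probe; 0% = neutral control wells and 100% = peptide positive control; higher means more block of Keap1 binding to Nrf2 peptide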
Target sequence (Q14145 whole entry, looked up, the tested form may be a part): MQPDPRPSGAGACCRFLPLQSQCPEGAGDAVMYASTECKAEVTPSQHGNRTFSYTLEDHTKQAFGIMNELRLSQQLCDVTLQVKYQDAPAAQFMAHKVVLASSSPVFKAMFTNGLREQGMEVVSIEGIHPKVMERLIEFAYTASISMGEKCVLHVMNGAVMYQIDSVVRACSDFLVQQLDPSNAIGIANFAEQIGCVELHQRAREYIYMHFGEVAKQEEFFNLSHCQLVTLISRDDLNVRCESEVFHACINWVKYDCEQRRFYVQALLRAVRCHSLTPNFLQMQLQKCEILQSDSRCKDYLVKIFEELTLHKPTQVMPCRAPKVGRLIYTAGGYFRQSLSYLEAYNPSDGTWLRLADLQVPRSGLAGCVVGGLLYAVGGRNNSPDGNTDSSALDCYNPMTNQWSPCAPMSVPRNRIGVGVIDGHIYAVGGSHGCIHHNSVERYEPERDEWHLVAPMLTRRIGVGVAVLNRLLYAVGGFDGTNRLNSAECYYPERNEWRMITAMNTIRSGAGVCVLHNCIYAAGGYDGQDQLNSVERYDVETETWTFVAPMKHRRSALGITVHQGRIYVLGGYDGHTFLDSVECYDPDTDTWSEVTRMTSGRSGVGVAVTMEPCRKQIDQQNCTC
GRK2 inh confirm: GRK2 aptamer-displacing inhibitors, retest, confirmation, biochemical, cherry pick 1, bead flow cytometry; aptamer displacement, % at 10 µM; AID 504451, 2011; shares compounds with GRK2 aptamer HTS; bead-bound GRK2, FAM-aptamer displacement; 4% of 2,000 active;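 active = aptamer displacement above 40%, near three times the noise of non-fluorescent compounds, on plates passing quality checks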;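 also: negative values mostly reflect intrinsic compound fluorescence rather than true enhancement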
Aptamer quench: fluorescent aptamer quenching in GRK2 counter-screen dose response | shares compounds with GRK2 aptamer HTS | Fluorescent RNA aptamer beads, flow cytometry; hits give high values | fluorescence change (kMESF span), kMESF (concentration not given with the values) | 110 tested, under 10 active | AID 504521;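 active = compounds whose bead fluorescence drops by more than 37 kMESF across the dose range, marking them as dye quenchers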
FAM quench CP1: aptamer fluorescence quenching in GRK2 counter-screen; fluorescence response (% of DMSO), % at 10 µM; 2,000 tested, under 10 active; shares compounds with GRK2 aptamer HTS; Carboxyfluorescein RNA aptamer on beads, flow cytometry quenching; hits give low values;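 active = compounds that quench the bead-bound fluorescent RNA probe, cutting fluorescence to under half of the solvent control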;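 also: counterscreen run without GRK2 so only probe quenching by compound is measured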
GRK2 CP2: GRK2 aptamer-displacing inhibitors, hit retest, confirmation, biochemical, cherry pick 2, bead flow cytometry | 360 tested, under 10 active | inhibition of aptamer binding, % at 10 µM | shares compounds with GRK2 aptamer HTS | bead-bound GRK2, FAM-aptamer displacement;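 active = inhibition of aptamer binding above 40%, about triple the noise seen with nonglowing compounds, on plates passing quality control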;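 also: negative values mostly come from compounds that fluoresce themselves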
Aptamer quench3: fluorescence quenching of FAM-labeled RNA aptamer, dose response, artefact control for GRK2 aptamer inhibitor project, biochemical, flow cytometry, cherry pick 2; Streptavidin beads; AID 504819, 2011; change in fluorescence (kMESF span), kMESF (test concentration not listed); shares compounds with GRK2 aptamer HTS; 25 tested, under 10 active;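 active = compounds quenching the bead-bound labeled aptamer, with fluorescence dropping by more than 37 kMESF over the dose range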
FAM quench CP2: aptamer fluorescence quenching in GRK2 counter-screen. shares compounds with GRK2 aptamer HTS. carboxyfluorescein RNA aptamer beads, flow cytometry quenching; hits give low values. fluorescence response vs DMSO, % at 10 µM. 360 tested, under 10 active;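 active = response vs DMSO under 50%, meaning signal dropped by over half, treated as fluorescence quencher; inconclusive = no clear call, values can overlap the other calls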;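 also: labelled aptamer on streptavidin beads without GRK2 as a quench counter-screen; 100% = bead fluorescence of DMSO wells and lower means quenching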
FAM quench DR: quenchers of FAM-labeled RNA aptamer fluorescence, dose response, artefact control for GRK2 aptamer binding project, biochemical, powder set 1, flow cytometry. shares compounds with GRK2 aptamer HTS. Bead-bound FAM RNA aptamer fluorescence quenching; hits give low values. fluorescence ratio to DMSO, % at 11.1 µM. 35 tested, under 10 active. AID 588496, 2011;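 active = compounds that dim the fluorescent label, raw bead signal shifting by over 33 units between lowest and highest dose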
An asterisk follows results filed as active; i = inactive; ? = inconclusive; . = no result shown. Hits are enriched below; roughly 1.3% of the tested compounds scored in any of these assays.

SMILES	T cell modulator	EBV gp42 block	MEX-5 binding	GRK2 aptamer HTS	C-LANA FP	Keap1-Nrf2 PPI	GRK2 inh confirm	FAM quench CP1	others
O=C(CCS(=O)(=O)c1ccc(Br)cc1)NC1CCCC1	0.0	0.1	-2.3	80.0*	10.6	-0.9	61.2*	98.5	Aptamer quench=0.6;Aptamer quench3=4.6
C=CC(C)(C)c1c2occc2c(O)c2ccc(=O)oc12	i	.	.	3.0	1.5	-6.2	.	.
Cc1ccccc1NC(=O)Cc1nc(COC(=O)c2cc(Br)ccc2O)cs1	646.9	.	.	0.0	1.6	-3.1	.	.
CN1CCN(C(=O)c2ccc(S(=O)(=O)Nc3ccccc3)cc2)CC1	277.2	.	.	1.0	-0.6	5.7	.	.
CN1C2=CC=CC=CC2=[N+](C)C12C([N+](=O)[O-])=CC(=[N+]([O-])[O-])C=C2[N+](=O)[O-] (stereo unspecified)	303.9	-5.0	-4.1	48.0*	-0.9	-4.0	2.7	99.7
Nc1c(C(=O)NC23CC4CC(CC(C4)C2)C3)sc2nc3c(c(C(F)(F)F)c12)CCC3	147.7	-27.0	-6.2	2.0	0.9	-2.7	.	.
COc1cc(C(C)=O)ccc1OCC(=O)Nc1ccccc1N1CCCC1	897.7	.	0.8	87.0*	-1.9	0.2	.	.	GRK2 CP2=-23.2;FAM quench CP2=101.0
Cc1cc(C)cc(OCC(=O)NC2CCCc3ccccc32)c1 (stereo unspecified)	410.9	-18.1	-0.5	0.0	-0.9	-1.0	.	.
COc1ccc(NC(=O)NNC(=O)c2ccc(-c3ccccc3)cc2)cc1	263.9	.	-0.8	0.0	-1.7	-3.2	.	.
CCc1ccccc1NC(=O)CCS(=O)(=O)c1ccc(Br)cc1	158.7	.	0.0	57.0*	1.5	2.8	30.2	96.1	Aptamer quench=-0.1;Aptamer quench3=-1.3;FAM quench DR=99.0
C=CCn1c(NC(=O)c2ccccc2Cl)c(C#N)c2nc3ccccc3nc21	122.6	-9.6	-2.3	43.0*	3.7	-11.8	1.2	101.0
CC(C)Cc1ccc(C(C)C(N)=Nc2ccc(O)cc2)cc1 (stereo unspecified)	175.5	.	0.4	0.0	2.5	1.8	.	.
C=CCNC(=O)c1onc(CSc2ccc(F)c(F)c2)c1C(=O)NCC=C	408.9	.	-1.5	53.0*	0.6	-6.5	-2.3	104.8
O=C(Sc1nnnn1C1CCCCC1)c1cccs1	235.1	-20.2	3.4	2.0	.	.	.	.
O=C(NN=C1CCCC1)c1sc2ccccc2c1Cl	321.2	-12.4	-3.1	2.0	-0.9	-1.3	.	.
COc1cc(/C=C2\C(=O)NN(c3ccc(C)cc3)C2=O)cc([N+](=O)[O-])c1O	354.6	2.7	-15.3	3.0	5.0	-4.4	.	.
CCOc1ccc(NC(=O)CCS(=O)(=O)c2ccc(Br)cc2)cc1	21.0	.	0.0	83.0*	7.3	0.0	.	.	GRK2 CP2=60.0*;Aptamer quench3=-0.2;FAM quench CP2=102.0;FAM quench DR=102.0
COc1ccc(CNC(=O)COC(=O)c2ccc(C)c(S(=O)(=O)N3CCOCC3)c2)cc1	246.2	.	.	1.0	-0.8	-4.4	.	.
CCCCn1c(NC(C)=O)c(C#N)c2nc3ccccc3nc21	346.9	-18.1	0.6	1.0	0.8	-1.5	.	.
O=C(CCS(=O)(=O)c1ccc(Br)cc1)Nc1cc(F)ccc1F	307.6	-11.8	1.4	82.0*	2.0	2.8	.	.	GRK2 CP2=25.5;Aptamer quench3=1.4;FAM quench CP2=100.0;FAM quench DR=99.0
COc1ccccc1Oc1cc(-n2nc(C)cc2C)ncn1	484.7	-11.1	1.4	82.0*	0.4	0.7	.	.	GRK2 CP2=7.8;FAM quench CP2=100.0
CCC(CC)=NNc1ccc([N+](=O)[O-])cc1[N+](=O)[O-]	108.8	-7.3	-4.3	61.0*	-0.2	1.4	2.0	93.8
Cc1cc(NC(=O)CS(=O)(=O)c2cn(Cc3ccc(F)cc3)c3ccccc23)no1	278.6	-7.3	-0.9	0.0	-1.3	-0.2	.	.
CC(=O)NN1CCc2cc3ccc(C)cc3nc21	218.3	.	-2.8	90.0*	1.4	-9.0	-9.6	95.7
CSc1nc2ccc(NC(=O)NC(=O)c3c(F)cccc3F)cc2s1	126.0	-19.7	0.1	1.0	1.2	1.3	.	.
Cc1ccc(-c2cn3nc(-c4ccccc4)c(-c4ccccc4)nc3n2)cc1	694.1	125.6*	?	66.0*	.	.	3.2	102.8
COC(=O)Nc1ccc(S(=O)(=O)N2CCN(c3ccc(F)cc3)CC2)cc1	257.4	-7.4	2.0	50.0*	-1.1	1.7	-0.4	96.5
CN(C(=O)c1cccc(Nc2ccc(-c3ccc4c(c3)OCCO4)nn2)c1)C1CCCCC1	130.4	2.0	.	0.0	0.6	-6.3	4.4	103.1
Cc1ccc(NC(=O)CC2S/C(=N/N=C3/NC(=O)CS3)NC2=O)cc1 (stereo unspecified)	349.6	-24.7	-0.8	91.0*	-0.4	-1.3	2.9	99.1
C=CCC(CC(O)COCCC)C(=O)NNC(=S)Nc1ccccc1 (stereo unspecified)	456.4	-2.9	-3.8	46.0*	1.7	-2.8	-4.7	91.7
